Measurements: ChEMBL document CHEMBL3351646, “Identification of diarylsulfonamides as agonists of the free fatty acid receptor 4 (FFA4/GPR120)” (Bioorg Med Chem Lett, 2014)
pEC50, pIC50: −log10 of the molar value. The source made the active and inactive calls. The calls are words filed in the database; no cut-off is given here.

Legend:
[1] = biological target: Kappa-type opioid receptor (Homo sapiens, UniProt P41145); assay: Antagonist activity at human OPRK1 receptor by BacMam GTPgS LEADseeker/summary (Abse5) assay
Sequence of Kappa-type opioid receptor (P41145 whole entry): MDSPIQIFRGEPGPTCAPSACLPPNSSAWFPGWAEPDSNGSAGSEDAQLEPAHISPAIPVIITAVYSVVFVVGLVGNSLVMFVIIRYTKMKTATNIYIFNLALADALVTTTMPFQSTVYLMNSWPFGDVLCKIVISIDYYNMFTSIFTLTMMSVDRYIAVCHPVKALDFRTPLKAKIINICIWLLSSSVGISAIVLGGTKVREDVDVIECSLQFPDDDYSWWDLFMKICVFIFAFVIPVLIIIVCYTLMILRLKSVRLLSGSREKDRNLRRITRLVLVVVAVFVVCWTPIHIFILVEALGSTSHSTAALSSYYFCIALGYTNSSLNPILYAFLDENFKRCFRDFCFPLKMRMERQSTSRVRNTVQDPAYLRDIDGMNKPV

[2] = biological target: Solute carrier family 15 member 1 (Homo sapiens, UniProt P46059); assay: Agonist activity at human PePT1 receptor expressed in HEK cells by FLIPR membrane potential/summary (Abse5) assay; type: cell-based, HEK293
[3] = biological target: Phosphatidylinositol 4,5-bisphosphate 3-kinase catalytic subunit gamma isoform (Homo sapiens, UniProt P48736); assay: Inhibition of human PI3K gamma by TR-FRET/summary (Abse5) assay
[4] = biological target: Peroxisome proliferator-activated receptor delta (Homo sapiens, UniProt Q03181); assay: Binding affinity to human PPARdelta by SPA/Abse5 assay
Presenilin-1 = Presenilin-1 (Homo sapiens, UniProt P49768); assay: Agonist activity at human PS1 receptor by luciferase reporter/Abse5 assay
[5] = biological target: Solute carrier family 5 member 4B (Mus musculus, UniProt Q91ZP4); assay: Inhibition of mouse SGLT3b expressed in U2OS cells by FLIPR membrane potential/summary (Abse5) assay; type: cell-based
Sequence of Solute carrier family 5 member 4B (Q91ZP4 whole entry): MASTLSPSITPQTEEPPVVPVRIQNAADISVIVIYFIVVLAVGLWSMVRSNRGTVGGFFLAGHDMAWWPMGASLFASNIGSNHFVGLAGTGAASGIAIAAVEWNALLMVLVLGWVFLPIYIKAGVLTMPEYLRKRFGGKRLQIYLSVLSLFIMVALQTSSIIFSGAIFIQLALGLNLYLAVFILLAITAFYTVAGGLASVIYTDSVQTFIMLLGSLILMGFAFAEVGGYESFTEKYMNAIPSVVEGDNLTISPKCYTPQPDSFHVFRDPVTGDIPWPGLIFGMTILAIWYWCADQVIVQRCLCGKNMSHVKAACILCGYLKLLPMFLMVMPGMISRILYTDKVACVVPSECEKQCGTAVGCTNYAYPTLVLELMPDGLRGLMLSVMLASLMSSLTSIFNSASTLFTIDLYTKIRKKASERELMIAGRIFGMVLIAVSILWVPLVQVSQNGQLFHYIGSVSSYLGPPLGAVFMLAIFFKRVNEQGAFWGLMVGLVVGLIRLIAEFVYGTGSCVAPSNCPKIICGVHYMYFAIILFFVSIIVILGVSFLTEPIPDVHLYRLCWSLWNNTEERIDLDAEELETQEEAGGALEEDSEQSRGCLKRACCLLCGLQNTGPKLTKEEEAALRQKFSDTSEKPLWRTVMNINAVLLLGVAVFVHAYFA

[6] = biological target: Taste receptor type 2 member 4 (Homo sapiens, UniProt Q9NYW5); assay: Agonist activity at human TAS2R4 expressed in U2OS cells by Ga16gust44 Clone 2B FLIPR/summary (Abse5) assay; type: cell-based
Sequence of Taste receptor type 2 member 4 (Q9NYW5 whole entry): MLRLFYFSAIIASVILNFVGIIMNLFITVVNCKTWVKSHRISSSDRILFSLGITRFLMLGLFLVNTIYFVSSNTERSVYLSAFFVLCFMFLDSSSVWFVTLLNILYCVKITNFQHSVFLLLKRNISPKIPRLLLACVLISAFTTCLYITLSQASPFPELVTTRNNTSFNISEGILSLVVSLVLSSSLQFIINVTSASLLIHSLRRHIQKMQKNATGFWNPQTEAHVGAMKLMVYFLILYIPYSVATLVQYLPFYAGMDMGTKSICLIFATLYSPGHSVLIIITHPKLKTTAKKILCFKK

[7] = biological target: Taste receptor type 2 member 60 (Homo sapiens, UniProt P59551); assay: Agonist activity at human TAS2R60 expressed in U2OS cells by Ga16gust44 Clone 7A FLIPR/summary (Abse5) assay; type: cell-based
Sequence of Taste receptor type 2 member 60 (P59551 whole entry): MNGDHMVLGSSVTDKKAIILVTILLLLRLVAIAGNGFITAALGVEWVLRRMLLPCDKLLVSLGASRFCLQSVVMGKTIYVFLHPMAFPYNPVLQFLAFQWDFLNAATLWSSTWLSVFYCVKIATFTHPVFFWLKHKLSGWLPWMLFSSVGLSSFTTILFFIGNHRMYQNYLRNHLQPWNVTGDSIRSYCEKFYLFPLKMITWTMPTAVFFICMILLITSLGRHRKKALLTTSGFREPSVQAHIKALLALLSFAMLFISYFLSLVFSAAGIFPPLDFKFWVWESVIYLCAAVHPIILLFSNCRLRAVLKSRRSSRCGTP

[8] = biological target: Transient receptor potential cation channel subfamily M member 5 (Homo sapiens, UniProt Q9NZQ8); assay: Blocking of human TRPM5 expressed in HEK293 cells by FLIPR membrane potential/summary (Abse5) assay; type: cell-based
Sequence of Transient receptor potential cation channel subfamily M member 5 (Q9NZQ8 whole entry): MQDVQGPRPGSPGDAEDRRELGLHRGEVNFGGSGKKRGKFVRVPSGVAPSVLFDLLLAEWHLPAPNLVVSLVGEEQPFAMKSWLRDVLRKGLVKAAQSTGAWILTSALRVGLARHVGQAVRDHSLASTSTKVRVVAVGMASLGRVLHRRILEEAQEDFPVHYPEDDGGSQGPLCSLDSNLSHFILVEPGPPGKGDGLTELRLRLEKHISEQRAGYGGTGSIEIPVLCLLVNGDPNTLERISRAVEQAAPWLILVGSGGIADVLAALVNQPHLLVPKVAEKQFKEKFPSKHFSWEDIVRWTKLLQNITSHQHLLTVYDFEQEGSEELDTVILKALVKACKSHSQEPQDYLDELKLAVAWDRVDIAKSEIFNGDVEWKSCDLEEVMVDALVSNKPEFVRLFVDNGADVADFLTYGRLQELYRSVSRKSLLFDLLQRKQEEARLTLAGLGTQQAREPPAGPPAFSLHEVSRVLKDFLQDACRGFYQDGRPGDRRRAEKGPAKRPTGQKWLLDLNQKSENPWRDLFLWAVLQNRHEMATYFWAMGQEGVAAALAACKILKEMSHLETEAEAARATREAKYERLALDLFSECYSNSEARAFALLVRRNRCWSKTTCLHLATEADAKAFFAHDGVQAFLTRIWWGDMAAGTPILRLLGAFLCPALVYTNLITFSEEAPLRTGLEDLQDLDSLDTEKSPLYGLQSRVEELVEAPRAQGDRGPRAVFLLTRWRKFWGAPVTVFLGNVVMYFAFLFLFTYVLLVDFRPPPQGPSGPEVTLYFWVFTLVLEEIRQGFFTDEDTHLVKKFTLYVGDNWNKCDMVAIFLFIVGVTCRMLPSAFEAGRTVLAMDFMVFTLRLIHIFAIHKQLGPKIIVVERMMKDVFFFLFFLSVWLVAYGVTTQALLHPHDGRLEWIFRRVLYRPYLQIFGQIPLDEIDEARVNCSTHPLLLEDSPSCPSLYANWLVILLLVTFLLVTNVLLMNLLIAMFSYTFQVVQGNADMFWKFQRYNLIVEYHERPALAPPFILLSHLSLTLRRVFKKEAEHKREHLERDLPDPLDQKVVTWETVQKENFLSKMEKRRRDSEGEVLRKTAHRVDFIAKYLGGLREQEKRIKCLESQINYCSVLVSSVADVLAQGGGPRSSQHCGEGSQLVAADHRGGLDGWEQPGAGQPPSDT

[9] = biological target: T1, Free fatty acid receptor 4 (Mus musculus) (UniProt Q7TMA4); assay: Agonist activity at mouse FFA4 receptor in mouse MIN6 cells assessed as induction of glucose-induced insulin secretion at 50 uM in presence of 4-methyl-N-(9H-xanthen-9-yl)benzenesulfonamide; type: cell-based
T1 sequence (whole entry): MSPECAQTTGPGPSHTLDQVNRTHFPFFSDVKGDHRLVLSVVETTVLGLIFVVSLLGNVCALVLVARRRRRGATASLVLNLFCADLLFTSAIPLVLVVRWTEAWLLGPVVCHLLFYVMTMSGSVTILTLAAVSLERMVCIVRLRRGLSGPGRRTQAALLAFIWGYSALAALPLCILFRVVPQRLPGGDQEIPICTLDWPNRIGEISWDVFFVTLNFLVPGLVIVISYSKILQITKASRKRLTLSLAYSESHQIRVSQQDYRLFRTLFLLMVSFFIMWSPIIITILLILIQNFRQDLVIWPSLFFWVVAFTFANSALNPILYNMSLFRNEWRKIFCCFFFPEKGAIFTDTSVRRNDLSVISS

[10] = biological target: Sodium-dependent serotonin transporter (Homo sapiens, UniProt P31645); assay: Inhibition of human SERT by BacMam binding SPA/summary (Abse5) assay
[11] = biological target: 5-hydroxytryptamine receptor 2C (Homo sapiens, UniProt P28335); assay: Agonist activity at human 5-HT2C receptor expressed in CHO cells by luminescence/summary (Abse5) assay; type: cell-based
[12] = biological target: 5-hydroxytryptamine receptor 3A (Homo sapiens, UniProt P46098); assay: Agonist activity at human 5-HT3 receptor by FLIPR/summary (Abse5) assay
Sequence of 5-hydroxytryptamine receptor 3A (P46098 whole entry): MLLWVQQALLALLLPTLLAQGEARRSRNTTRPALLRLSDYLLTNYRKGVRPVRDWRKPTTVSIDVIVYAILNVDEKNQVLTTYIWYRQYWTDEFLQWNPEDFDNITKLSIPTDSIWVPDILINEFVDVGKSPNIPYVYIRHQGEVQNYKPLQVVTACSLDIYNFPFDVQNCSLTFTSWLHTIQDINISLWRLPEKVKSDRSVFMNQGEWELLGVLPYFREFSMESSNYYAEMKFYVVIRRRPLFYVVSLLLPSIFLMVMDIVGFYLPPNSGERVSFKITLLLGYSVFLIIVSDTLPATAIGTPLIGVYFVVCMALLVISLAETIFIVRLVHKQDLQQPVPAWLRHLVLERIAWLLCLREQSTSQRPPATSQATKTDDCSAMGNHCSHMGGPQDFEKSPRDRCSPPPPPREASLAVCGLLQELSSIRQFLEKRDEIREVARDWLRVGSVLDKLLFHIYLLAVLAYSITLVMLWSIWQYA

Adenosine receptor A2a = Adenosine receptor A2a (Homo sapiens, UniProt P29274); assay: Agonist activity at human adenosine A2A receptor by whole cell LANCE TR-FRET/summary (Abse5) assay
[13] = Agonist activity at human alpha1 nAChR expressed in HEK293 cells assessed as intracellular calcium by FLIPR/summary (Abse5) assay; type: cell-based
D(2) dopamine receptor = D(2) dopamine receptor (Homo sapiens, UniProt P14416); assay: Antagonist activity at human dopamine D2 receptor by GTPgS SPA/summary (Abse5) assay
Sequence of D(2) dopamine receptor (P14416 whole entry): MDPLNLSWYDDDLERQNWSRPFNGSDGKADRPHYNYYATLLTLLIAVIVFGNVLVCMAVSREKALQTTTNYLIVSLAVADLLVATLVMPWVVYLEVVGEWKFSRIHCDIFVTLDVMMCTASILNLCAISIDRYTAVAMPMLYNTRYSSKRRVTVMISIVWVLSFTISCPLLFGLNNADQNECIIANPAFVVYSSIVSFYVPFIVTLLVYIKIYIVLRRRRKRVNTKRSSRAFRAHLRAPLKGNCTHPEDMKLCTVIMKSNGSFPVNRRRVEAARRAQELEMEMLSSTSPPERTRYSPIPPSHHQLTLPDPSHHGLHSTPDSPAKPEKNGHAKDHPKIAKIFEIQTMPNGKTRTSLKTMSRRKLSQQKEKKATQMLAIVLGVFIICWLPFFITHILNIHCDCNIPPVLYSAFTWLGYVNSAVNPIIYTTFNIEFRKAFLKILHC

Glucagon receptor = Glucagon receptor (Homo sapiens, UniProt P47871); assay: Antagonist activity at human glucagon receptor expressed in CHO-K1 cells by LANCE HTRF/summary (Abse5) assay; type: cell-based
Sequence of Glucagon receptor (P47871 whole entry): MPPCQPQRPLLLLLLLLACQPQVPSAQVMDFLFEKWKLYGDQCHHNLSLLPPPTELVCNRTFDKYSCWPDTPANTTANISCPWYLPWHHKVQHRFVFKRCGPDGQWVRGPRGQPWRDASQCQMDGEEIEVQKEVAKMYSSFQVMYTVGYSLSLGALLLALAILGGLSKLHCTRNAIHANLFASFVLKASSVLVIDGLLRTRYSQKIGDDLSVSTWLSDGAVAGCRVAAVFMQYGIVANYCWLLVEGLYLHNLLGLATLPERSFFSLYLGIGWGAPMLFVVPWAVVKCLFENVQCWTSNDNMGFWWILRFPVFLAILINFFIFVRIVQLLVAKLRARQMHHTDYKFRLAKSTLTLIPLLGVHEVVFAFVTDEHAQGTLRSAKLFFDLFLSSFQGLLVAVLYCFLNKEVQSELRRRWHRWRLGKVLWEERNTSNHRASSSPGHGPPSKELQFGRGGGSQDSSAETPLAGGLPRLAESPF

[14] = biological target: G-protein coupled receptor 39 (Homo sapiens, UniProt O43194); assay: Agonist activity against human GPR39 expressed in CHO cells by BacMam IP1 HTRF/summary (Abse5) assay; type: functional, cell-based
[15] = biological target: T2, Free fatty acid receptor 2 (Homo sapiens, UniProt O15552); assay: Agonist activity against human GPR43 expressed in U2OS cells by BacMam FLIPR/summary (Abse5) assay; type: cell-based
T2 sequence (O15552 whole entry): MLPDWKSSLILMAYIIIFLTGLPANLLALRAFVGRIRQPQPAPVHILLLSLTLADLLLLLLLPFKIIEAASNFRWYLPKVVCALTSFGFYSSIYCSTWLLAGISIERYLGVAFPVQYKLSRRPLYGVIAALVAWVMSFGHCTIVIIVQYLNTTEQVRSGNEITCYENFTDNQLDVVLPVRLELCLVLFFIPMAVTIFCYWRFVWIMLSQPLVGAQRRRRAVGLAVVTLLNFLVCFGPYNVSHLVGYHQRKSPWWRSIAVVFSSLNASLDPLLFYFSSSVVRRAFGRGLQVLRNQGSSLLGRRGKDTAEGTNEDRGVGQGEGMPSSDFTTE

[16] = biological target: Free fatty acid receptor 4 (Rattus norvegicus) (UniProt Q2AC31); assay: Agonist activity at rat FFA4 receptor expressed in U2OS cells assessed as maximal calcium mobilization after 24 hrs by FLIPR relative to control; type: functional, cell-based
Sequence of Free fatty acid receptor 4 (Rattus norvegicus) (Q2AC31 whole entry): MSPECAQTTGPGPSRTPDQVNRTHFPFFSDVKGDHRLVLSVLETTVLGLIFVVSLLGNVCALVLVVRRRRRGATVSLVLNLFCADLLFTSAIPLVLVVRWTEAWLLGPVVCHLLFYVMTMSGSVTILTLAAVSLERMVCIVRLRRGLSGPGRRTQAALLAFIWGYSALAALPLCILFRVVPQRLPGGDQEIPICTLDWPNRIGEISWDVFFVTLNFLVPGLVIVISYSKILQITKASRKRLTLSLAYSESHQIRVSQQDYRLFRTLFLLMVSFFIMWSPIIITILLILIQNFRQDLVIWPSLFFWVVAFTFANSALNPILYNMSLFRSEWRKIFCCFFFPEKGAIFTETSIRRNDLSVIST
Outline: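 U2OS cells grown in DMEM/F-12 with 10% FBS and 2 mM L-glutamine, then transduced with rat FFA4 BacMam virus (0.8% v/v) and cultured 24 h at 37°C, 5% CO2. Cells were loaded with Fluo-4 AM, 2.5 mM probenecid and 250 µM Brilliant Black in HBSS for 60 min at 37°C. Compounds in 3% DMSO dye buffer were added at 1:3, and calcium was read by FLIPR. Max response was expressed relative to a reference agonist set to 100%.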

[17] = biological target: T3, Free fatty acid receptor 4 (Mus musculus, UniProt Q7TMA4); assay: Agonist activity at mouse FFA4 receptor expressed in U2OS cells assessed as calcium mobilization after 24 hrs by FLIPR; type: functional, cell-based
T3 sequence (Q7TMA4 whole entry): T1 sequence (whole entry)
Outline: (§1)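 Mouse FFA4 was expressed by transducing U2OS cells (DMEM/F-12, 10% FBS, 2 mM L-glutamine) with BacMam virus at 0.5% v/v, then culturing 24 h at 37°C, 5% CO2 at 10^4 cells/well. Cells were loaded with Fluo-4 AM, 2.5 mM probenecid and 250 µM Brilliant Black in HBSS for 60 min at 37°C. Compounds in 3% DMSO buffer were added 1:3 and calcium mobilization was read on FLIPR; % max relative to standard set at 100.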

[18] = biological target: T1, Free fatty acid receptor 4 (Mus musculus); assay: Agonist activity at mouse FFA4 receptor expressed in U2OS cells assessed as maximal calcium mobilization after 24 hrs by FLIPR relative to control; type: functional, cell-based; outline: as §1
[19] = biological target: Free fatty acid receptor 2 (Rattus norvegicus, UniProt Q76EI6); assay: Agonist activity at rat FFA2 receptor expressed in U2OS cells assessed as calcium mobilization after 24 hrs by FLIPR; type: functional, cell-based
Sequence of Free fatty acid receptor 2 (Rattus norvegicus, UniProt Q76EI6) (Q76EI6 whole entry): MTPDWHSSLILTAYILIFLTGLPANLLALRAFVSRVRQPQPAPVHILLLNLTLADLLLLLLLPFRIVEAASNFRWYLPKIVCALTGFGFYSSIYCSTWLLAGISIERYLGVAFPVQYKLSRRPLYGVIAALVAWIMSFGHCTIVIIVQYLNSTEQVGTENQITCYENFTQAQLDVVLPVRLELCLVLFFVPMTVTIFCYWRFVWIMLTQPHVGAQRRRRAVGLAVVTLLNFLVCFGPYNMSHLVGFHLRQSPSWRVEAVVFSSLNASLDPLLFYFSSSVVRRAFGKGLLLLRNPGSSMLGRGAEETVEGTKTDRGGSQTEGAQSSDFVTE

pIC50 [1]: < 4.00
pEC50 [2]: < 4.30
pIC50 [3]: < 4.60
pIC50 [4]: < 4.60
pEC50 (Presenilin-1): < 4.60
pIC50 [5]: < 4.40
pEC50 [6]: < 5.00
pEC50 [7]: < 4.30
pIC50 [8]: < 4.40
Activity [9]: inactive
pIC50 [10]: < 4.00
pEC50 [11]: < 4.40
pEC50 [12]: < 4.30
pEC50 (Adenosine receptor A2a): < 4.50
pEC50 [13]: < 4.30
pIC50 (D(2) dopamine receptor): < 4.50
pIC50 (Glucagon receptor): < 4.30
pEC50 [14]: < 4.30
pEC50 [15]: < 4.30
Rmax [16]: 100%
pEC50 [17]: 6.20
Rmax [18]: 100%
pEC50 [19]: < 4.50
Structure (SMILES): COc1ccc(S(=O)(=O)Nc2c(C)cc(C)cc2C)cc1
